Experimental data pooled from the literature.
Each line is one published result; the experiments were not run side by side.
Effect on: cell growth or viability

| Compound | cell line | test | conditions | measurement | result |
| --- | --- | --- | --- | --- | --- |
| N=C(N)NCc1ccc(NC(=O)c2ccc(C(=O)Nc3ccc(C4=CCN(C(=N)N)CC4)nn3)cc2)cc1 | NIH3T3 | MTS | 24 h | CC50 | 231 µM |
| O=C(O)c1ccc(P(c2ccccc2)c2ccccc2)cc1 | NIH3T3 | resazurin | 18 h | CC50 | 210 µg/mL |
| COc1cccc2c1C(=O)c1c(O)c3c(c(O)c1C2=O)C[C@@](O)(C(=O)CO)C[C@@H]3O[C@H]1C[C@H](N)[C@H](O)[C@H](C)O1 | HFF-1 | resazurin | 72 h | CC50 | 0.468 µM |
| N=C(N)NCc1ccc(NC(=O)c2ccc(C(=O)Nc3ccc(C4=CCN(C(=N)N)CC4)cc3)cn2)cc1 | NIH3T3 | MTS | 24 h | CC50 | > 1170 µM |
| COc1ccc(S(=O)(=O)ON=C2C=C(C)C(=O)C(C)=C2)cc1 | PC-3 | – | – | CC50 | 4.74 µM |
| O=C(CCl)Cn1nnc(-c2ccccc2)c1COC(=O)NCc1ccccc1 | HFF-1 | ATP luminescence | 48 h | CC50 | 20 µM |
| COc1cc(OC)cc([C@H]2C[C@@H](C)OC(=O)c3cc4ccccn4c32)c1 (racemic) | HFF-1 | resazurin | 72 h | CC50 | > 100 µM |
| CCCCCCCCCCCCCCCc1ccc(CP(=O)(O)O)cc1 | Mm1 | trypan blue | 10 µM, 20 h | viability | > 93% |
